According to ChEMBL document CHEMBL2407036, “Flow Synthesis and Biological Studies of an Analgesic Adamantane Derivative That Inhibits P2X7-Evoked Glutamate Release” (ACS Med Chem Lett, 2013):
Blank lines part the entries; values can stand above or below the compound they belong to. The source made the active and inactive calls. The rule behind the calls is not given here.

Assays:
Mus musculus [1] = assay: Analgesic activity in Swiss albino mouse assessed as inhibition of acetic acid-induced abdominal contraction at 20 to 60 mg/kg, po measured after 30 mins; format: functional, organism-based; settings: Abdominal cavity
[2] = target: T1, P2X purinoceptor 7 (Rattus norvegicus) (UniProt Q64663); assay: Agonist activity at P2X7 in Sprague-Dawley rat synaptosome assessed as [3H]D-aspartate efflux at 100 uM for 120 secs by liquid scintillation counting; settings: Brain
T1 sequence (whole entry): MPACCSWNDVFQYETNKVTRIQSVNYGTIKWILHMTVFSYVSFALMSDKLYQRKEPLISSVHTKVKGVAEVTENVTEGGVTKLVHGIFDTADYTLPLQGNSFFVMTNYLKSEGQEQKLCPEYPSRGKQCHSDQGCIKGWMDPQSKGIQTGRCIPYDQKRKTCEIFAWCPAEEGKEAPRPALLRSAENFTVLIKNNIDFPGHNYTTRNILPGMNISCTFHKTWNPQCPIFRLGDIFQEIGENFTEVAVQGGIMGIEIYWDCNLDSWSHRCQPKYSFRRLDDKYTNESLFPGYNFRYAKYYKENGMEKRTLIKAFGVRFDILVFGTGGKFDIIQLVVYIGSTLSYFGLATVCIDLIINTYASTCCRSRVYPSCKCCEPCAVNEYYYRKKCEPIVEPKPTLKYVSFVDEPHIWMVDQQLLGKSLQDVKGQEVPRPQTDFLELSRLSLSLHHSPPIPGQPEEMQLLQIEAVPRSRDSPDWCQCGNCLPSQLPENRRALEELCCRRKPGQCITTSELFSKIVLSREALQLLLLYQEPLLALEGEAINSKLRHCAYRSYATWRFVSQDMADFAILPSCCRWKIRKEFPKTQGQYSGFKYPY

Mus musculus [3] = assay: Analgesic activity in Swiss albino mouse assessed as inhibition of acetic acid-induced abdominal contraction at 10 to 60 mg/kg, po measured after 30 mins; format: functional, organism-based; settings: Abdominal cavity
[4] = target: T1, P2X purinoceptor 7 (Rattus norvegicus); assay: Antagonist activity at P2X7 in Sprague-Dawley rat synaptosome assessed as inhibition of BzATP-induced [3H]D-aspartate efflux preincubated at 10 uM for 8 mins by liquid scintillation counting; settings: Brain
Procedure, shortened: (§1)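 Purified rat cerebrocortical synaptosomes loaded with [3H]D-aspartate and superfused. 100 μM BzATP added for 120 s. Compound added 8 min before BzATP. Ca2+-free conditions used medium with 0.5 mM EGTA, added 18 min before BzATP. Log concentration–response for inhibition of evoked efflux. Mean ± SEM of 3−12 independent experiments in triplicate.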

[5] = target: T1, P2X purinoceptor 7 (Rattus norvegicus); assay: Antagonist activity at P2X7 in Sprague-Dawley rat synaptosome assessed as inhibition of BzATP-induced [3H]D-aspartate efflux preincubated at 10 uM for 8 mins by liquid scintillation counting in absence of extracellular Ca2+; settings: Brain; procedure, shortened: as §1

SMILES: C[C@@H](NC(=O)C1(NC(=O)c2ccccc2)C2CC3CC(C2)CC1C3)C(=O)O (stereo not given in full)
inhibition (Mus musculus [1]): inactive

Activity [2]: Active
SMILES: Nc1ncnc2c1ncn2[C@@H]1O[C@H](COP(=O)(O)OP(=O)(O)OP(=O)(O)O)[C@@H](OC(=O)c2ccc(C(=O)c3ccccc3)cc2)[C@H]1O

SMILES: N[C@H](c1ccccc1)[C@H](NC(=O)C1(NC(=O)c2ccccc2)C2CC3CC(C2)CC1C3)c1ccccc1 (stereo not given in full)
inhibition (Mus musculus [3]): Active

inhibition [4]: Active
inhibition [5]: Active
SMILES: Clc1cccc(-c2nnnn2Cc2cccnc2)c1Cl
